The source made the active and inactive calls.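 The calls were made as follows, unless noted: active = inhibition above 20% together with a positive visual image hit; inconclusive = visual image hit but inhibition not above 20%; inactive = no visual image hit.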
Experiments:
[1] = inhibitors of TNFa-induced NFkB p65 translocation, primary screen, imaging, HUVEC, MLSMR starter and 10KST1 sets (AID 438); conditions: HUVEC TNFa-induced p65 nuclear translocation; cell count: measured here: nuclei count (cytotoxicity indicator), at 2.08 µM; inhibition: at 2 µM, stronger effect = higher value, 0% TNFa-plus-vehicle, 100% no-TNFa wells;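 also: compound added about 3h40 before a 20 min TNFalpha stimulation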;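 as to inhibition: signal is the nuclear over cytoplasmic p65 intensity ratio per well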
[2] = inhibitors of E-selectin induction by TNFa, primary screen, imaging, HUVEC, immunofluorescence, MLSMR starter and 10KST1 sets (AID 487;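 active = visually confirmed hit in the image check and inhibition above 20%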;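 as to inhibition: signal is fraction of cell area covered by stained E-selectin grains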;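 as to nuclei count: 100% = median nuclei count of all wells on the same plate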); conditions: HUVEC TNFalpha-induced E-selectin immunofluorescence imaging, at 2 µM; inhibition: stronger effect = higher value; nuclei count: measured here: cell number, toxicity
[3] = DUSP6 inhibitors restoring Erk phosphorylation by chemical complementation, primary imaging in DUSP6-transfected HeLa (AID 609;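 active = compounds giving at least 50% inhibition in the cell-based MKP-3 phosphatase rescue imaging test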;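 as to inhibition: phospho-Erk level distribution per well compared with pooled transfected vehicle control wells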); conditions: HeLa MKP-3 transfected, phospho-Erk imaging KS statistic, at 10 µM, cells stimulated with TPA for 15 min
[4] = target: Dual specificity protein phosphatase 6 (Homo sapiens) (UniProt Q16828); assay: as above; conditions: HeLa MKP-3 transfected, phospho-Erk imaging KS statistic; at 10 µM; stronger effect = higher value; cells stimulated with TPA for 15 min
[5] = target: Voltage-gated potassium channel subunit beta-2 (Rattus norvegicus) (UniProt P62483); assay: KvBeta enzyme negative modulators, primary screen, biochemical, NADPH fluorescence (AID 622;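 active = fluorescence slope higher than the sample average by over 3 SD, cut at about -0.22 in these data, passing the limit was not always enough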;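 also: slope of raw intensity against log time taken from 70 to 1610 s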); conditions: recombinant KvBeta, 4-cyanobenzaldehyde reduction, at 10 µM, stronger effect = higher value
[6] = target: Voltage-gated potassium channel subunit beta-2 (Rattus norvegicus) (UniProt P62483); assay: KvBeta positive modulators, primary screen, biochemical, NADPH fluorescence (AID 623;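 active = NADPH fluorescence slope more negative than the mean of all samples by about 3 SD, 99.7% confidence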;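 also: fluorescence intensity change per second fitted from 20 to 320 s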); conditions: Recombinant KvBeta, NADPH fluorescence decrease slope, 10 min; at 10 µM; stronger effect = lower value
[7] = target: Muscarinic acetylcholine receptor M4 (Homo sapiens) (UniProt P08173); assay: compounds altering M4/GIRK thallium flux, either direction, primary screen, M4 allosteric agonist project, cell-based, HEK293 M4/GIRK, BTC-AM (AID 625;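 active = fluorescence slope after compound addition differing from the mean of all tested samples at 99.7% confidence, mostly higher but some lower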;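 also: thallium influx through GIRK channels coupled to M4 in HEK293 cells with BTC-AM dye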); conditions: at 10 µM, actives lie on both sides
Method in brief: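 Material – HEK293 cells with M4 receptor and GIRK channels · Buffer or medium – pH 7.3 thallium assay buffer · Doses – one dose, 10 µM final · Timing – cells overnight at 37 °C, BTC-AM loading 1 h, reads 2 min total · Measured by – kinetic fluorescence with BTC-AM dye · Controls – carbachol and DMSO controls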

[8] = inhibitors of larval lipid processing in zebrafish, primary screen, whole organism, PED6 fluorescence, gall bladder and intestine (AID 686;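 active = a full or partial loss of lipid-probe fluorescence in the fish gall bladder, intestine or both, judged by eye; inactive = no fluorescence loss, or compound toxic to the fish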;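 also: larvae 5 to 7 days old with five fish per well; signal comes from phospholipase A2 cleavage of quenched PED6 carried via bile; overnight exposure to compound and PED6 before scoring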); conditions: Zebrafish larvae PED6 lipid processing, fluorescence scoring; screened at 20 µM (by protocol)
Method in brief: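 system = live zebrafish larvae aged 5-7 days, whole organism | probe or stimulus = ingested quenched lipid PED6 at 100 nM | doses = 20 µM single dose | timing = overnight exposure | detection = fluorescence microscopy with visual scoring of gall bladder and intestine | read-out = visual per-well fluorescence inhibition score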

[9] = inhibitors of Chlamydomonas gravitaxis, primary screen, whole organism, Chlamydomonas reinhardtii, WT vs cilia-less mutant, absorbance, 96-well (AID 463189;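 active = inhibition at or above 50% relative to wild type and mutant plate controls; inactive = inhibition below 50%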;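 also: 0% = wild type cc124 cells in DMSO and 100% = ciliumless bld1 mutant cells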); conditions: OD600 absorbance, 2 days, at 10 µM, stronger effect = higher value
[10] = measured here: cell density z-score
[11] = measured here: nuclear c-Myc green intensity z-score
[12] = measured here: nuclear pErk red intensity z-score, stronger effect = higher value

Chain of Voltage-gated potassium channel subunit beta-2 (Rattus norvegicus) (P62483 whole entry, looked up): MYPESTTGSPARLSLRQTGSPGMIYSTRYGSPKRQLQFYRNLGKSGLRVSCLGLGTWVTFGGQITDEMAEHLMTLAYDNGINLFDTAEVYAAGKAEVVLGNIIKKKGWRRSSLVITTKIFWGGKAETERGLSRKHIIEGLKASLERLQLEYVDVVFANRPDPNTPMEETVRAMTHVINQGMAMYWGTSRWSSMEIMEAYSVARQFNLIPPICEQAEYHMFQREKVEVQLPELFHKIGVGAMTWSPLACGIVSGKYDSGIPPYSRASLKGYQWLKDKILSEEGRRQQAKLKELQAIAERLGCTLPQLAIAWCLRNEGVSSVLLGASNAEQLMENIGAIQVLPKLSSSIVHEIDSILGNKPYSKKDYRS
Chain of Dual specificity protein phosphatase 6 (Homo sapiens) (Q16828 whole entry, looked up): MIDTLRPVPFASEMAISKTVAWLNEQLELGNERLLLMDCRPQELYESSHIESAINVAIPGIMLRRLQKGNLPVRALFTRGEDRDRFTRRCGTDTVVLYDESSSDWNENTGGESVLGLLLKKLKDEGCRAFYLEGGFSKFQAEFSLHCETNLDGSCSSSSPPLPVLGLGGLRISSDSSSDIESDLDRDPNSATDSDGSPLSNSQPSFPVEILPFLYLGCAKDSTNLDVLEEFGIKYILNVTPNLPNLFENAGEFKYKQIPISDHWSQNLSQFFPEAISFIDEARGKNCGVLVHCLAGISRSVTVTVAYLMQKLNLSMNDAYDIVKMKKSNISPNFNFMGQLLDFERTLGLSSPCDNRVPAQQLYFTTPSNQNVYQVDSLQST
Chain of Muscarinic acetylcholine receptor M4 (Homo sapiens) (P08173 whole entry, looked up): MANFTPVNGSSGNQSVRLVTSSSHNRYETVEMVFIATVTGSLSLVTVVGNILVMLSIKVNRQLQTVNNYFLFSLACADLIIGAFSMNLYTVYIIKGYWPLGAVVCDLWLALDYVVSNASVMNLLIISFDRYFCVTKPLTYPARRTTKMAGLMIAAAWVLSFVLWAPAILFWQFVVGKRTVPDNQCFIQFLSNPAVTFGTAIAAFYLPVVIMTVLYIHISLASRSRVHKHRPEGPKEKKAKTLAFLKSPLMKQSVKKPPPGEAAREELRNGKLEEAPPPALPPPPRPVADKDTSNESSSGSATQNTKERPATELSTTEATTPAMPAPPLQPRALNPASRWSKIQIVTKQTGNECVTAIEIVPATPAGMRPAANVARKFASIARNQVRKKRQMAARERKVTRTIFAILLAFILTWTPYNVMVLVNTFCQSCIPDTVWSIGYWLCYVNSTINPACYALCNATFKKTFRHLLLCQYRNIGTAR

| Structure (SMILES) | cell count [1] | inhibition [1] | inhibition [2] | nuclei count [2] [%] | z-score [3, 10] | z-score [3, 11] | z-score [3, 12] | inhibition [4] | fluorescence slope [5] | NADPH fluorescence slope [6] | fluorescence slope [7] | outcome [8] | inhibition [9] |
| --- | --- | --- | --- | --- | --- | --- | --- | --- | --- | --- | --- | --- | --- |
| CC(C)CN1C(=O)c2ccc(C(=O)Nc3ccccn3)cc2C1=O | 669 | -5.4% (inactive) | 50% (inactive) | 136 | -1.42 | 1.32 | -0.345 | -11.4% (inactive) | -0.495 (inactive) | -4.7e-05 (inactive) | 0.00831 (inactive) | inactive | -7.05% (inactive) |
| CC(C)=CCC(C)(C)CNC(=O)NC1CCCCC1 | 577 | -4.2% (inactive) | -143% (inactive) | 147 | -0.346 | -0.203 | -0.256 | -0.584% (inactive) | -0.459 (inactive) | -0.000111 (inactive) | 0.00622 (inactive) | inactive | 19.5% (inactive) |
| COc1ccc(C2C(C(C)=O)=C(O)C(=O)N2c2nccs2)cc1OC (stereo not drawn) | 651 | -8.9% (inactive) | -2.2% (inactive) | 87.4 | -0.646 | -0.662 | -0.478 | -7.67% (inactive) | -0.5 (inactive) | -0.000231 (inactive) | 0.00821 (inactive) | inactive | -3.88% (inactive) |
| COc1ccc2nc(/N=C(\N)NC(=O)C(C)(C)C)nc(C)c2c1 | 503 | -6.3% (inactive) | -18.6% (inactive) | 184 | 0.367 | -0.163 | -0.285 | 9.91% (inactive) | -0.361 (inactive) | -3e-05 (inactive) | 0.00616 (inactive) | inactive; toxic | 2.17% (inactive) |
| CCC1SC2=NC(C)=C(C(=O)OCCOC)C(c3ccc(C(=O)OC)cc3)N2C1=O (stereo not drawn) | 441 | -11.9% (inactive) | -71.6% (inactive) | 154 | 0.414 | -0.811 | -0.806 | -2.29% (inactive) | -0.411 (inactive) | -4.9e-05 (inactive) | 0.0052 (inactive) | inactive | 6.13% (inactive) |
| Cn1c(=O)c2c(nc(Br)n2CCSc2nc3ccccc3o2)n(C)c1=O | 608 | -8.8% (inactive) | 32.7% (inactive) | 175 | -0.0761 | 0.135 | -1.22 | 17.4% (inactive) | -0.346 (inactive) | -7e-06 (inactive) | 0.00576 (inactive) | inactive | 45.2% (inactive) |
| COc1ccc(CCNc2oc(COc3ccccc3)nc2C#N)cc1 | 481 | -2.4% (inactive) | -411% (inactive) | 140 | 0.781 | 0.424 | 0.61 | -3.95% (inactive) | -0.409 (inactive) | -5.2e-05 (inactive) | 0.00409 (inactive) | inactive | -2.43% (inactive) |
| CC1(C)Cc2c(c(N3CCOCC3)nc3snc(Br)c23)CO1 | 489 | -4.5% (inactive) | -99.5% (inactive) | 130 | -1.77 | 2.53 | -2.36 | 5.42% (inactive) | -0.502 (inactive) | -1.8e-05 (inactive) | 0.00473 (inactive) | inactive | 2.33% (inactive) |
| CCOC(=O)c1[nH]c2ccc(C)cc2c1N=CN(CC)CC | 681 | -16.8% (inactive) | -97.9% (inactive) | 174 | -1.2 | 1.5 | 0.686 | 3.97% (inactive) | -0.474 (inactive) | -7.5e-05 (inactive) | 0.00485 (inactive) | inactive | -5% (inactive) |
| CCSc1nnc(NC(=O)C(C(F)(F)F)C(F)(F)F)s1 | 702 | -5% (inactive) | -40.7% (inactive) | 146 | -0.0594 | -1.31 | -1.04 | -0.233% (inactive) | -0.449 (inactive) | -4.7e-05 (inactive) | 0.00555 (inactive) | inactive | 21.1% (inactive) |
| CCCCOC(=O)CCc1nc2ccccc2[nH]1 | 716 | -2.4% (inactive) | -50.5% (inactive) | 195 | -0.361 | 0.108 | 1.13 | -3.97% (inactive) | -0.484 (inactive) | -5.5e-05 (inactive) | 0.00514 (inactive) | inactive | 8.4% (inactive) |
| COc1ccc(CCn2c(C)cc3c(c2=O)C(c2ccc4c(c2)OCO4)C(C#N)=C(N)O3)cc1OC (stereo not drawn) | 697 | -0.5% (inactive) | -141% (inactive) | 170 | 1.12 | 0.0675 | -1.33 | 9.61% (inactive) | -0.468 (inactive) | -4.4e-05 (inactive) | 0.00505 (inactive) | inactive | 5.67% (inactive) |
| CSc1nc2[nH]c3c(c2c2ncnn12)CCCC3 | 547 | -3.6% (inactive) | 37.3% (inactive) | 171 | -0.205 | -0.317 | -0.0331 | 1.98% (inactive) | -0.379 (inactive) | -4.9e-05 (inactive) | 0.00321 (inactive) | inactive | 44.1% (inactive) |
| CC(=O)c1ccc(C#CC(C)(C)O)s1 | 496 | -2.5% (inactive) | -51.1% (inactive) | 126 | -0.749 | 0.398 | 0.00406 | -3.97% (inactive) | -0.386 (inactive) | -7.4e-05 (inactive) | 0.00521 (inactive) | inactive | -7.15% (inactive) |
| CN(C)c1ccc(NC(=O)c2sc(SCC(=O)Nc3nccs3)nc2N)cc1 | 700 | -11.3% (inactive) | 0.8% (inactive) | 179 | -1.08 | 1.63 | 0.495 | 1.98% (inactive) | -0.491 (inactive) | -9e-05 (inactive) | 0.00686 (inactive) | inactive | -7.49% (inactive) |
| COC(=O)C(NC(=O)c1ccco1)(Nc1ccc(Br)cn1)C(F)(F)F (stereo not drawn) | 717 | -8.8% (inactive) | 13.2% (inactive) | 147 | -0.772 | -0.373 | 1.11 | -5.81% (inactive) | -0.457 (inactive) | -6.6e-05 (inactive) | 0.00446 (inactive) | inactive | 4.54% (inactive) |
| N#C/C(C(=O)NCc1ccco1)=C1/SC(Cc2ccc(Cl)cc2)C(=O)N1c1ccccc1 (stereo not drawn) | 633 | -0.2% (inactive) | -35.3% (inactive) | 104 | 0.196 | -0.248 | -0.52 | -9.53% (inactive) | -0.428 (inactive) | -5.4e-05 (inactive) | 0.00683 (inactive) | inactive | 2.21% (inactive) |
| CCOC(=O)Cc1[nH]nc2c1C(c1cc(OC)ccc1OC)C(C#N)=C(N)O2 (stereo not drawn) | 591 | -5.3% (inactive) | -13.2% (inactive) | 140 | 1.07 | 1.02 | 0.992 | 21% (inactive) | -0.503 (inactive) | -5.8e-05 (inactive) | 0.00642 (inactive) | inactive | -4.63% (inactive) |
| CCCCc1nc(N2CCOCC2)c(C#N)c2c1COC(C)(C)C2 | 530 | -4.2% (inactive) | -202% (inactive) | 149 | 1.13 | -0.937 | -0.238 | 15.4% (inactive) | -0.458 (inactive) | -6.7e-05 (inactive) | 0.00404 (inactive) | inactive | 1.03% (inactive) |
| CCOc1cccc(NC(=O)C2CC(=O)NC(=Nc3ccccc3)S2)c1 (stereo not drawn) | 590 | -4.7% (inactive) | -27.3% (inactive) | 117 | -0.0327 | -1.3 | -0.145 | -11.4% (inactive) | -0.456 (inactive) | -1.8e-05 (inactive) | 0.00448 (inactive) | inactive | 8.03% (inactive) |
| Cc1cc(C)nc(N(C#N)CN2C(=O)c3ccccc3C2=O)n1 | 629 | 6.2% (inactive) | 26.6% (inactive) | 107 | -0.879 | 0.404 | -0.916 | -9.53% (inactive) | -0.523 (inactive) | -3.9e-05 (inactive) | 0.00446 (inactive) | inactive | 30.7% (inactive) |
| COc1cccc(C2/C(=C(\O)c3ccc(OC)c(OC)c3)C(=O)C(=O)N2c2cc(C)on2)c1 (stereo not drawn) | 715 | 1.5% (inactive) | -63.2% (inactive) | 178 | -0.072 | -0.154 | 1.26 | -4.7% (inactive) | -0.449 (inactive) | -3e-05 (inactive) | 0.00553 (inactive) | inactive | -1.1% (inactive) |
| COc1ccc(C2/C(=C(\O)c3ccc4c(c3)OCCO4)C(=O)C(=O)N2CCCN(C)C)cc1 (stereo not drawn) | 368 | -2.4% (inactive) | -14.3% (inactive) | 131 | -2.04 | 0.887 | -0.106 | 3.56% (inactive) | -0.506 (inactive) | -3.1e-05 (inactive) | 0.00537 (inactive) | inactive | -13.1% (inactive) |
| Cc1ccc(CNC(=O)c2cc3c(=O)n4ccccc4nc3n(CC3CCCO3)c2=N)cc1 (stereo not drawn) | 542 | -11.9% (inactive) | -40.3% (inactive) | 93.4 | -0.636 | 0.681 | -1.25 | 2.71% (inactive) | -0.331 (inactive) | -2.1e-05 (inactive) | -0.000734 (active) | inactive | 32.5% (inactive) |
| N#Cc1nc(COc2ccccc2Cl)oc1NCc1ccc(F)cc1 | 432 | -1.7% (inactive) | -89.3% (inactive) | 182 | -1.38 | 0.104 | 0.625 | 2.71% (inactive) | -0.373 (inactive) | -3.8e-05 (inactive) | 0.00509 (inactive) | inactive | -1.44% (inactive) |
| CCCn1c(SCC(N)=O)nc2c(c1=O)C1(CCCC1)Cc1ccccc1-2 | 555 | -8% (inactive) | 20.3% (inactive) | 170 | 0.28 | 0.545 | 0.00156 | 1.98% (inactive) | -0.386 (inactive) | -5.2e-05 (inactive) | 0.00485 (inactive) | inactive | -1.68% (inactive) |

Source: PubChem BioAssay
